One series concerns NCI-H1975. The series is described as follows: Antiproliferative activity against human NCI-H1975 cells harboring EGFR L858R/T790M double mutant assessed as inhibition of cell growth. Type of series: functional.
In series [1] the target is Epidermal growth factor receptor (Homo sapiens, UniProt P00533). The series is described as follows: Inhibition of N-terminal GST-tagged human recombinant EGFR cytoplasmic domain (668 to 1210 residues) expressed in baculovirus expression system by Z'-LYTE kinase assay.
Series [2] is described as follows: Toxicity in BALB/c nude mouse xenografted with human NCI-H1975 cells assessed as changes in body weight at 60 mg/kg, iv administered 5 days a week for 3 weeks. It counts as organism-based. To be noted: in vivo, 504 h. A digest of the protocol: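 Female BALB/c nude mice aged 4-6 weeks, H1975 cells (3 × 10^6 in 0.1 ml RPMI-1640) implanted subcutaneously in the right flank. At day 12, tumors ~150 mm3, mice grouped n=6. […] Test agent in 5% ethanol/5% DMSO/10% Cremophor EL/80% saline at 60 mg/kg i.v. five times weekly. Vehicle group received i.v. vehicle. Tumor and body weight recorded daily by caliper; TV = width² × length × 0.5. Mean ± SD, Student's t-test.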

The next series concerns Huh-7. Put plainly: Antiproliferative activity against human Huh-7 cells assessed as inhibition of cell growth after 72 hrs by CCK8 assay. Type of series: functional, cell-based. A digest of the protocol:
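Cells kept in RPMI or DMEM with 10% FBS and 1% penicillin/streptomycin, 37 °C, 5% CO2. Plated at 400-800 cells/well, treated with a range of test concentrations or vehicle for 72 h. CCK8 reagent added, absorbance read at 450 nm.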

The target in series [3] is Epidermal growth factor receptor (Homo sapiens, UniProt P00533, L858R). Put plainly: Inhibition of N-terminal GST-tagged human recombinant EGFR L858R mutant (668 to 1210 residues) expressed in baculovirus expression system by Z'-LYTE kinase assay.
The next series relates to MCF7. The series is described as follows: Antiproliferative activity against human MCF-7 cells assessed as inhibition of cell growth after 72 hrs by CCK8 assay. To be noted: MCF7, 72 h.
The target of series [4] is Epidermal growth factor receptor (Homo sapiens, UniProt P00533, T790M). Put plainly: Inhibition of N-terminal GST-tagged human recombinant EGFR T790M mutant (668 to 1210 residues) expressed in baculovirus expression system by Z'-LYTE kinase assay.
The target in series [5] is Epidermal growth factor receptor (Homo sapiens, UniProt P00533, L861Q). The series is described as follows: Inhibition of N-terminal GST-tagged human recombinant EGFR L861Q mutant (668 to 1210 residues) expressed in baculovirus expression system by Z'-LYTE kinase assay.
For another series, the system named is K562. Put plainly: Antiproliferative activity against human K562 cells assessed as inhibition of cell growth after 72 hrs by CCK8 assay. To be noted: K562, 72 h.

Epidermal growth factor receptor (Homo sapiens, UniProt P00533, L858R), sequence (P00533 25-1210 L858R limits assumed): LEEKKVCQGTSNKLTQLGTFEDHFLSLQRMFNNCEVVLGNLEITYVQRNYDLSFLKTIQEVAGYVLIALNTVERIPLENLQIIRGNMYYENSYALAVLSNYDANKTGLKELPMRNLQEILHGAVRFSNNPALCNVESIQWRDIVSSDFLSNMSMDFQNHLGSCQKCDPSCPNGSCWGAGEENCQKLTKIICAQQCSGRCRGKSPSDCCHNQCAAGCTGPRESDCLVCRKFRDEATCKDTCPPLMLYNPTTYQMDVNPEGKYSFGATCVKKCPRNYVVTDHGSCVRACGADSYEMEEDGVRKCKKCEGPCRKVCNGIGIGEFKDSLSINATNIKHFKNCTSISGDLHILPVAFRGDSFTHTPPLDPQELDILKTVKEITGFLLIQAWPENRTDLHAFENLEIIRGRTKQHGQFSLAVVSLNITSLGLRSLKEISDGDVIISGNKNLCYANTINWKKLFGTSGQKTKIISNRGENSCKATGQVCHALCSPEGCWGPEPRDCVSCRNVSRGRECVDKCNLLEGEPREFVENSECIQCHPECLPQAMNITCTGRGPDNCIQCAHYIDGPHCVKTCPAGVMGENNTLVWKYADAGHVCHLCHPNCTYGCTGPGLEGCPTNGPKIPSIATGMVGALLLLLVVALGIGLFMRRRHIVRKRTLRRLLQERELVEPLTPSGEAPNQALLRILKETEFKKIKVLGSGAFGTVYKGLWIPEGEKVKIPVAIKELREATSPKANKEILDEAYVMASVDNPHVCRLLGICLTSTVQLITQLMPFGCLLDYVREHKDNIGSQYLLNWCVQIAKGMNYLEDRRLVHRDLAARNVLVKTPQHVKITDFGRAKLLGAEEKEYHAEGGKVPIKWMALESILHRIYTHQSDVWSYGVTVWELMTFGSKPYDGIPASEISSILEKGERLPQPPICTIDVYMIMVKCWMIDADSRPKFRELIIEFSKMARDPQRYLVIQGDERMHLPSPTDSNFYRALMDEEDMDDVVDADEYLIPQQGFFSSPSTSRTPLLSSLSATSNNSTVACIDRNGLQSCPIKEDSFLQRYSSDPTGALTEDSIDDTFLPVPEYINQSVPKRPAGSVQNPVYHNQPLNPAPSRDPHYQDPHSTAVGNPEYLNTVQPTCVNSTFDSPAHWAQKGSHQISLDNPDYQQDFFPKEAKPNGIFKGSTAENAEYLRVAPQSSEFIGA
Epidermal growth factor receptor (Homo sapiens, UniProt P00533), sequence (P00533 whole entry, the tested form may be a part): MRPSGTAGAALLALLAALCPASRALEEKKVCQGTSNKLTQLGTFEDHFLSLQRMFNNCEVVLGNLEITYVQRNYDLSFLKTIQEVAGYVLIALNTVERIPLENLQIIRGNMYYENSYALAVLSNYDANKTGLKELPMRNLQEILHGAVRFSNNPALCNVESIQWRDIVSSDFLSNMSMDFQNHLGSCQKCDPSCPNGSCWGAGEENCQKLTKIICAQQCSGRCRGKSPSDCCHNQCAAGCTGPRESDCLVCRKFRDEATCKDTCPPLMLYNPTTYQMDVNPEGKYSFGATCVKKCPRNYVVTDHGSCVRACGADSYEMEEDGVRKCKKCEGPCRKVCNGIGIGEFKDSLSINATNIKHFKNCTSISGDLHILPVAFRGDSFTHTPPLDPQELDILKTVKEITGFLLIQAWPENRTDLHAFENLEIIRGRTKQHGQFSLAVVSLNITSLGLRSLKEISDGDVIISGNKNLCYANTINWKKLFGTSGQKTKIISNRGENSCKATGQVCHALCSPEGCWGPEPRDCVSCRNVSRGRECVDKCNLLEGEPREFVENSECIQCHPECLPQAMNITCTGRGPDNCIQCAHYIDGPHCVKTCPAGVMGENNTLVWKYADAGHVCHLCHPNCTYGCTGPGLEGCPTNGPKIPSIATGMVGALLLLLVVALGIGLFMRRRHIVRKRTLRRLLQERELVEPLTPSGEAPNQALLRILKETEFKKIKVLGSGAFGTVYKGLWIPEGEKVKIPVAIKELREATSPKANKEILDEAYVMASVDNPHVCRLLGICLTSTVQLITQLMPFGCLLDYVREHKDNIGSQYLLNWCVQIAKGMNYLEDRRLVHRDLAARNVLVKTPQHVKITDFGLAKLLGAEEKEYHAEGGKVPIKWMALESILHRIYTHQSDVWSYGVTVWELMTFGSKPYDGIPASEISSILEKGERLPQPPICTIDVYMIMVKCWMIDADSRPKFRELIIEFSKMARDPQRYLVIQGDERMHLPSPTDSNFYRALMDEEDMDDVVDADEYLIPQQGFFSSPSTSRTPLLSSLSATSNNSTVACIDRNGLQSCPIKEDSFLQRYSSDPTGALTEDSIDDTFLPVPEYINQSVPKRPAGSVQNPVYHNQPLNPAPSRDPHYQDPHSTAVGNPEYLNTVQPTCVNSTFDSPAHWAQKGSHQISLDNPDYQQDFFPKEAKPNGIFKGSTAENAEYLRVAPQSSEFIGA
Epidermal growth factor receptor (Homo sapiens, UniProt P00533, T790M), sequence (P00533 25-1210 T790M limits assumed): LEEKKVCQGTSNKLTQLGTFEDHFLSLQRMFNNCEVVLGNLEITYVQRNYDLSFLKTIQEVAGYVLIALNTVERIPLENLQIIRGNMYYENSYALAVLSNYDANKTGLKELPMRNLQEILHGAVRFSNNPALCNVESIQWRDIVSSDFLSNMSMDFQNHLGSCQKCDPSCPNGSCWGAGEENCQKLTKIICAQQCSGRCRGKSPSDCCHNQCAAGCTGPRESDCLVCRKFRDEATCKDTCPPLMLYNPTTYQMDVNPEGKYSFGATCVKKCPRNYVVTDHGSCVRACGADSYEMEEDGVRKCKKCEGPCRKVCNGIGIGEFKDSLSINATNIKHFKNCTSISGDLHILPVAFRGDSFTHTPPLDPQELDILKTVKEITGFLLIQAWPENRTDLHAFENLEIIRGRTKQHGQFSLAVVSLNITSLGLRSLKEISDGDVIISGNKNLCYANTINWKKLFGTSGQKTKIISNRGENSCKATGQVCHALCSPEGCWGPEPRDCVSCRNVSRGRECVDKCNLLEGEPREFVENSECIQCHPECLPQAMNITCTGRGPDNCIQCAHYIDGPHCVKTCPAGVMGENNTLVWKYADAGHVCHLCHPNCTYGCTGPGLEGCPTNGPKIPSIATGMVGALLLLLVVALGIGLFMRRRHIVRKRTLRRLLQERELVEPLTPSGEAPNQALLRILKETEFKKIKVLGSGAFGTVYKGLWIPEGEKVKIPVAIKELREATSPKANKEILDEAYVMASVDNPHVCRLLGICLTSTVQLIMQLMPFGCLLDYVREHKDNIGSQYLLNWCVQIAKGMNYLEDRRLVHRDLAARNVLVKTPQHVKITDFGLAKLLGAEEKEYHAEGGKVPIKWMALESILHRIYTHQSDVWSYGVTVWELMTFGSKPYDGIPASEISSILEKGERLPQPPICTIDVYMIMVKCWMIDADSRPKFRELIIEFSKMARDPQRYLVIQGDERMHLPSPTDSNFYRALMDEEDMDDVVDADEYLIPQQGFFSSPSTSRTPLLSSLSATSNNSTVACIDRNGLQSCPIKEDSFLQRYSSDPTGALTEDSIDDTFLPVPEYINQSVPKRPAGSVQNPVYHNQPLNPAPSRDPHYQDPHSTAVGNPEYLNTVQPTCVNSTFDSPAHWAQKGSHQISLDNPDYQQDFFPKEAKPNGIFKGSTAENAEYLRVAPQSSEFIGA
Epidermal growth factor receptor (Homo sapiens, UniProt P00533, L861Q), sequence (P00533 25-1210 L861Q limits assumed): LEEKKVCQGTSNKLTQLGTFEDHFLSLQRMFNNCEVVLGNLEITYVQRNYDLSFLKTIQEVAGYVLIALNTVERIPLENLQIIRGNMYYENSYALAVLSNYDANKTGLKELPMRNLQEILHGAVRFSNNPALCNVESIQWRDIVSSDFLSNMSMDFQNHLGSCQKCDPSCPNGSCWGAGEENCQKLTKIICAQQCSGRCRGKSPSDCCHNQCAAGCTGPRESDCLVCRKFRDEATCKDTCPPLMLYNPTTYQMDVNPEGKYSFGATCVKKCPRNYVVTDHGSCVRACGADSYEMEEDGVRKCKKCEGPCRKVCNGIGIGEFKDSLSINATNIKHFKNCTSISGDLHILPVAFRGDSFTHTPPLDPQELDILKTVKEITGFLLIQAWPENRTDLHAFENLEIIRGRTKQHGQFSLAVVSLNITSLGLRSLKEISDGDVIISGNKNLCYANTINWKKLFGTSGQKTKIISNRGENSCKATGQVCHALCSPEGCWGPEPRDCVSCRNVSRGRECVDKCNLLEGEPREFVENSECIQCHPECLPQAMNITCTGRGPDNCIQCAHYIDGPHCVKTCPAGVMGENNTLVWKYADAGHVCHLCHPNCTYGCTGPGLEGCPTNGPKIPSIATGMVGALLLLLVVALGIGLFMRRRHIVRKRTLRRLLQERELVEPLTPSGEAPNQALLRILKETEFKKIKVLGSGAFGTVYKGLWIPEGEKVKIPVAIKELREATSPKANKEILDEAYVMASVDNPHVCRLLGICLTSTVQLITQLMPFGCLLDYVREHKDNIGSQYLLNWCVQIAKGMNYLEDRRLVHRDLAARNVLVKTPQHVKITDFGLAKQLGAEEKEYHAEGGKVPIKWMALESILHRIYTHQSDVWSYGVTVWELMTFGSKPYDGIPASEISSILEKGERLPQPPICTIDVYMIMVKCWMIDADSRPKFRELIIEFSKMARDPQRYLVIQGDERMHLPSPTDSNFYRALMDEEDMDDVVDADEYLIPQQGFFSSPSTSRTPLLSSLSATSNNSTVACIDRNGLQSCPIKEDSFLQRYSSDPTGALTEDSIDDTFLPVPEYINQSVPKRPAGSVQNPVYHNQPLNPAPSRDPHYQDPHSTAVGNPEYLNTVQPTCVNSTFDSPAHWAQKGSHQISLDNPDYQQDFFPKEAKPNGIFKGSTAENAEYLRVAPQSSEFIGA

Consider `C#Cc1cccc(Nc2ncnc3cc(OC)c(OCCCCCN/C(=N\C#N)Nc4ccncc4)cc23)c1`, for which the GI50 in the series with NCI-H1975 was found to be 78.3 nM; in the series with Huh-7, 1.64 nM; in the series on MCF7, 0.1 nM; with K562 it was 38 nM. Moreover, the IC50 was 0.23 nM in [1], 0.26 nM in series [3], 153 nM in series [4] and 0.26 nM in [5]. Also, the Activity entry in [2] was “Non-Toxic”.

For the compound `C#Cc1cccc(Nc2ncnc3cc(OC)c(OCCCCCN/C(=N\C#N)Nc4cccnc4)cc23)c1`, the IC50 worked out at 0.52 nM in [1], 0.41 nM in series [3], 228 nM in series [4] and 0.46 nM in [5]. The GI50 is 62.9 nM with Huh-7, 0.98 nM in the series on MCF7 and 175 nM with K562.

With `C#Cc1cccc(Nc2ncnc3cc(OC)c(OCCCCCCCN/C(=N\C#N)Nc4cccnc4)cc23)c1`, the IC50 in series [1] came to 0.538 nM; in [3] it was 0.48 nM; in series [4], 448 nM; in [5], 0.49 nM. Besides, the GI50 with Huh-7 came to 9.94 nM; in the series on MCF7 it was 0.63 nM; in the series on K562, 42.1 nM.

Turning to `C#Cc1cccc(Nc2ncnc3cc(OC)c(OCCCCCCN/C(=N\C#N)Nc4ccncc4)cc23)c1`, the IC50 in series [1] amounted to 0.35 nM; in series [3], 0.32 nM; in series [4] it was 323 nM; in series [5], 0.36 nM. For the same compound, the GI50 with Huh-7 came out at 1.87 nM; with MCF7 it was 0.15 nM; in the series on K562 it was 7.47 nM.

`C#Cc1cccc(Nc2ncnc3cc(OC)c(OCCCCCCCN/C(=N\C#N)Nc4ccncc4)cc23)c1`: the IC50 in series [1] worked out at 0.473 nM; in series [3] it was 0.46 nM; in [4], 581 nM; in series [5], 0.55 nM. Besides, the GI50 is 1.81 nM in the series on Huh-7, 0.21 nM with MCF7 and 50.9 nM in the series on K562.

Turning to `C#Cc1cccc(Nc2ncnc3cc(OC)c(OCCCCCCN/C(=N\C#N)Nc4cccnc4)cc23)c1`, the IC50 came to 0.32 nM in series [1], 0.38 nM in [3], 326 nM in series [4] and 0.38 nM in [5]. The GI50 with MCF7 was 0.16 nM; with K562, 24.6 nM.

As for `CC(=O)O[C@H]1C(=O)[C@@]2(C)[C@H]([C@H](OC(=O)c3ccccc3)[C@]3(O)C[C@H](OC(=O)[C@H](O)[C@@H](NC(=O)c4ccccc4)c4ccccc4)C(C)=C1C3(C)C)[C@]1(OC(C)=O)CO[C@@H]1C[C@@H]2O` [PACLITAXEL], the GI50 with Huh-7 worked out at 7.41 nM; with MCF7, 4.85 nM; with K562 it was 2.76 nM.

The values are drawn from ChEMBL document CHEMBL4818995, “Dual nicotinamide phosphoribosyltransferase and epidermal growth factor receptor inhibitors for the treatment of cancer” (Eur J Med Chem, 2021).
